Measurements taken from ChEMBL document CHEMBL1137646, “Intracellular metabolism and persistence of the anti-human immunodeficiency virus activity of 2',3'-didehydro-3'-deoxy-4'-ethynylthymidine, a novel thymidine analog” (Antimicrob Agents Chemother, 2007).
Activity calls are given as the source filed them. The rule behind the calls is not given here.

Tests used:
CCRF-CEM [1] = assay: Drug metabolism in human CEM cells assessed as radioactive zidovudine monophosphate accumulation at 2 uM assessed per 10^6 cells; format: ADME, cell-based; conditions: TDE = time-dependent effect
Procedure, shortened: (§1)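 CEM cells (2 x 10^7/ml) in RPMI 1640 with 10% dialyzed FBS were incubated at 37°C with 2 µM [3H]analog (75 mCi/mmol) and harvested at 2, 4, 8, 12, 16 and 24 h. Cells were washed in ice-cold PBS with 20 µM dipyridamole and extracted with 15% TCA. Neutralized extracts were separated on a Partisil SAX column with an H2O to 300 mM potassium phosphate gradient and radiometric detection, reported as pmol/10^6 cells, mean ± SD of three experiments.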

CCRF-CEM [2] = assay: Drug metabolism in human CEM cells assessed as radioactive zidovudine diphosphate accumulation at 2 uM assessed per 10^6 cells; format: ADME, cell-based; conditions: TDE = time-dependent effect; procedure, shortened: as §1
CCRF-CEM [3] = assay: Drug metabolism in human CEM cells assessed as radioactive zidovudine triphosphate accumulation at 2 uM assessed per 10^6 cells; format: ADME, cell-based; conditions: TDE = time-dependent effect; procedure, shortened: as §1
CCRF-CEM [4] = assay: Drug metabolism in human CEM cells assessed as radioactive 2', 3'-didehydro-3'-deoxy-4'-ethynylthymidine monophosphate accumulation at 2 uM assessed per 10^6 cells; format: ADME, cell-based; conditions: TDE = time-dependent effect; procedure, shortened: as §1
CCRF-CEM [5] = assay: Drug metabolism in human CEM cells assessed as radioactive 2', 3'-didehydro-3'-deoxy-4'-ethynylthymidine diphosphate accumulation at 2 uM assessed per 10^6 cells; format: ADME, cell-based; conditions: TDE = time-dependent effect; procedure, shortened: as §1
CCRF-CEM [6] = assay: Drug metabolism in human CEM cells assessed as radioactive 2', 3'-didehydro-3'-deoxy-4'-ethynylthymidine triphosphate accumulation at 2 uM assessed per 10^6 cells; format: ADME, cell-based; conditions: TDE = time-dependent effect; procedure, shortened: as §1
CCRF-CEM [7] = assay: Drug metabolism in human CEM cells assessed as radioactive stavudine monophosphate accumulation at 2 uM assessed per 10^6 cells; format: ADME, cell-based; conditions: TDE = time-dependent effect; procedure, shortened: as §1
CCRF-CEM [8] = assay: Drug metabolism in human CEM cells assessed as radioactive stavudine diphosphate accumulation at 2 uM assessed per 10^6 cells; format: ADME, cell-based; conditions: TDE = time-dependent effect; procedure, shortened: as §1
CCRF-CEM [9] = assay: Drug metabolism in human CEM cells assessed as radioactive stavudine triphosphate accumulation at 2 uM assessed per 10^6 cells; format: ADME, cell-based; conditions: TDE = time-dependent effect; procedure, shortened: as §1
CCRF-CEM [10] = assay: Drug metabolism in human CEM cells assessed as radioactive 2', 3'-didehydro-3'-deoxy-4'-ethynylthymidine monophosphate accumulation after 12 hrs assessed per 10^6 cells; format: ADME, cell-based; procedure, shortened: as §1
CCRF-CEM [11] = assay: Drug metabolism in human CEM cells assessed as radioactive 2', 3'-didehydro-3'-deoxy-4'-ethynylthymidine diphosphate accumulation after 12 hrs assessed per 10^6 cells; format: ADME, cell-based
Procedure, shortened: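 For the dose series, CEM cells took up [3H]4'-Ed4T at 0.2/0.25, 0.5, 1 and 2 µM (150 mCi/mmol) for 12 h. TCA extracts were neutralized and the mono-, di- and triphosphates resolved by SAX-HPLC with radioactivity detection. Values are pmol/10^6 cells, mean ± SD, three independent experiments.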

CCRF-CEM [12] = assay: Drug metabolism in human CEM cells assessed as radioactive 2', 3'-didehydro-3'-deoxy-4'-ethynylthymidine triphosphate accumulation after 12 hrs assessed per 10^6 cells; format: ADME, cell-based; procedure, shortened: as §1
RKO [13] = assay: Drug metabolism in doxycyclin-induced Tet-On gene expressing human RKO cells producing thymidylate kinase assessed as increase in radioactive 2', 3'-didehydro-3'-deoxy-4'-ethynylthymidine diphosphate accumulation at 2 uM after 16 hrs assessed per 10^6 cells by HPLC analysis relative to control; format: ADME, cell-based
Procedure, shortened: (§2)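 TMPK Tet-On RKO cells were seeded at 5 x 10^5 per dish with doxycycline at 0, 50 or 3,000 ng/ml for 48 or 72 h, then pulsed for 16 h with 2 µM [5'-3H]4'-Ed4T (478 mCi/mmol). After a cold PBS wash containing 20 µM dipyridamole, cells were extracted with 15% TCA and neutralized with trioctylamine/trichlorotrifluoroethane. Metabolites were quantified by radio-HPLC as pmol/10^6 cells, n=3.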

RKO [14] = assay: (§3) Drug metabolism in doxycyclin-induced Tet-On gene expressing human RKO cells producing thymidylate kinase assessed as increase in radioactive 2', 3'-didehydro-3'-deoxy-4'-ethynylthymidine triphosphate accumulation at 2 uM after 16 hrs assessed per 10^6 cells by HPLC analysis relative to control; format: ADME, cell-based; procedure, shortened: as §2
RKO [15] = assay: as §3, with “3-phosphoglycerate” for “thymidylate”; format: ADME, cell-based
Procedure, shortened: (§4)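 Tet-On PGK RKO cells (5 x 10^5 per dish) were induced with doxycycline at 0, 50 or 100 ng/ml for 48 or 72 h, then given 2 µM [5'-3H]4'-Ed4T (478 mCi/mmol) for 16 h. Cells were washed in cold PBS with 20 µM dipyridamole and extracted with 15% TCA. Neutralized extracts went through SAX-HPLC with radiometric detection, expressed as pmol/10^6 cells, mean of three experiments.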

RKO [16] = assay: Drug metabolism in doxycyclin-induced Tet-On gene expressing human RKO cells producing 3-phosphoglycerate kinase assessed as radioactive 2', 3'-didehydro-3'-deoxy-4'-ethynylthymidine triphosphate accumulation after 16 hrs assessed per 10^6 cells by HPLC analysis; format: ADME, cell-based; procedure, shortened: as §4
CCRF-CEM [17] = assay: Stability in human CEM cells assessed as intracellular radioactive phosphorylated metabolite accumulation at 2 uM incubated for 24 hrs measured after 8 hrs of compound removal assessed per 10^6 cells; format: ADME, cell-based
Procedure, shortened: (§5)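 CEM cells were loaded with 2 µM [3H]analog (75 mCi/mmol) for 24 h, washed, and resuspended in drug-free medium. Intracellular metabolites were then measured by SAX-HPLC with radiometric detection at 0, 2, 4, 8, 12 and 24 h after removal. Values are pmol/10^6 cells, mean ± SD of three experiments.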

CCRF-CEM [18] = assay: Stability in human CEM cells assessed as intracellular radioactive triphosphate metabolite accumulation at 2 uM incubated for 24 hrs measured after 24 hrs of compound removal assessed per 10^6 cells; format: ADME, cell-based; procedure, shortened: as §5
RKO [19] = assay: Drug metabolism in doxycyclin-induced Tet-On gene expressing human RKO cells producing thymidylate kinase assessed as radioactive 2', 3'-didehydro-3'-deoxy-4'-ethynylthymidine diphosphate accumulation after 16 hrs assessed per 10^6 cells by HPLC analysis; format: ADME, cell-based; procedure, shortened: as §2
[20] = system: Human immunodeficiency virus 1; assay: Antiviral activity against 0.1 MOI HIV1 3B infected in human TZM-b1 cells assessed as inhibition of viral replication after 24 hrs by luciferase assay; format: functional, organism-based
Procedure, shortened: (§6)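 TZM-bl cells in phenol red-free RPMI 1640 were infected with HIV-1 IIIB (MOI 0.1) at the time of adding drug at various concentrations, and drug and virus stayed together for 24 h. Lysate luciferase was measured with uninfected background subtracted, in quintuple wells. Inhibition was the mean signal relative to drug-free infected cells.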

[21] = system: Human immunodeficiency virus 1; assay: Antiviral activity against 0.1 MOI HIV1 3B in 24 hrs pretreated human TZM-b1 cells infected 0 hr post drug removal assessed as inhibition of viral replication at 1 uM measured 24 hrs postinfection by luciferase assay; format: functional; conditions: Human immunodeficiency virus 1, 3B
Procedure, shortened: (§7)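 TZM-bl cells were plated in phenol red-free RPMI 1640, allowed to adhere 15–18 h at 37°C, then exposed to a range of drug concentrations for 24 h. Medium was changed to remove extracellular drug, and cells were infected with HIV-1 IIIB (MOI 0.1) at 0, 24 or 48 h after removal. Luciferase was read 24 h post-infection with uninfected-cell background subtracted, in quintuple wells, and expressed relative to no-drug wells.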

[22] = system: Human immunodeficiency virus 1; assay: Antiviral activity against 0.1 MOI HIV1 3B in 24 hrs pretreated human TZM-b1 cells infected 0 hr post drug removal assessed as inhibition of viral replication at 2 uM measured 24 hrs postinfection by luciferase assay; format: functional; conditions: Human immunodeficiency virus 1, 3B; procedure, shortened: as §7
[23] = system: Human immunodeficiency virus 1; assay: Antiviral activity against 0.1 MOI HIV1 3B in 24 hrs pretreated human TZM-b1 cells infected 0 hr post drug removal assessed as inhibition of viral replication at 3 uM measured 24 hrs postinfection by luciferase assay; format: functional; conditions: Human immunodeficiency virus 1, 3B; procedure, shortened: as §7
[24] = system: Human immunodeficiency virus 1; assay: Antiviral activity against 0.1 MOI HIV1 3B in 24 hrs pretreated human TZM-b1 cells infected 0 hr post drug removal assessed as inhibition of viral replication at 4 uM measured 24 hrs postinfection by luciferase assay; format: functional; conditions: Human immunodeficiency virus 1, 3B; procedure, shortened: as §7
[25] = system: Human immunodeficiency virus 1; assay: Antiviral activity against 0.1 MOI HIV1 3B in 24 hrs pretreated human TZM-b1 cells infected 0 hr post drug removal assessed as inhibition of viral replication at 5 uM measured 24 hrs postinfection by luciferase assay; format: functional; conditions: Human immunodeficiency virus 1, 3B; procedure, shortened: as §7
[26] = system: Human immunodeficiency virus 1; assay: Antiviral activity against 0.1 MOI HIV1 3B in 24 hrs pretreated human TZM-b1 cells infected 0 hr post drug removal assessed as inhibition of viral replication at 6 uM measured 24 hrs postinfection by luciferase assay; format: functional; conditions: Human immunodeficiency virus 1, 3B; procedure, shortened: as §7
[27] = system: Human immunodeficiency virus 1; assay: Antiviral activity against 0.1 MOI HIV1 3B in 24 hrs pretreated human TZM-b1 cells infected 24 hrs post drug removal assessed as inhibition of viral replication at 1 uM measured 24 hrs postinfection by luciferase assay; format: functional; conditions: Human immunodeficiency virus 1, 3B; procedure, shortened: as §7
[28] = system: Human immunodeficiency virus 1; assay: Antiviral activity against 0.1 MOI HIV1 3B infected in human TZM-b1 cells assessed as inhibition of viral replication at 6 uM after 24 hrs by luciferase assay; format: functional; conditions: Human immunodeficiency virus 1, 3B, TZM-b1, 24 h; procedure, shortened: as §6
[29] = system: Human immunodeficiency virus 1; assay: Antiviral activity against 0.1 MOI HIV1 3B infected in human TZM-b1 cells assessed as inhibition of viral replication at 2 uM after 24 hrs by luciferase assay; format: functional; conditions: Human immunodeficiency virus 1, 3B, TZM-b1, 24 h; procedure, shortened: as §6
[30] = system: Human immunodeficiency virus 1; assay: Antiviral activity against 0.1 MOI HIV1 3B in 24 hrs pretreated human TZM-b1 cells infected 24 hrs post drug removal assessed as inhibition of viral replication at 1 to 6 uM measured 24 hrs postinfection by luciferase assay

Activity (CCRF-CEM [1]): tde | Activity (CCRF-CEM [2]): tde | Activity (CCRF-CEM [3]): tde | Activity (CCRF-CEM [4]): tde | Activity (CCRF-CEM [5]): tde | Activity (CCRF-CEM [6]): tde | Activity (CCRF-CEM [7]): tde | Activity (CCRF-CEM [8]): tde | Activity (CCRF-CEM [9]): tde | Activity (CCRF-CEM [10]): Dose-dependent effect | Activity (CCRF-CEM [11]): Dose-dependent effect | Activity (CCRF-CEM [12]): Dose-dependent effect | fold change (FC) (RKO [13]): 3 | fold change (FC) (RKO [14]): 3 | fold change (FC) (RKO [15]): 2.3 | Activity (RKO [16]): Dose-dependent effect | Stability (CCRF-CEM [17]): 1.07 pmol | Stability (CCRF-CEM [18]): 0.2 pmol | Activity (RKO [19]): Dose-dependent effect
SMILES: C#C[C@@]1(CO)C=C[C@H](n2cc(C)c(=O)[nH]c2=O)O1 [CENSAVUDINE]
inhibition [20]: Dose-dependent effect | inhibition at 1 µM [21]: 50% | inhibition at 2 µM [22]: 50% | inhibition at 3 µM [23]: 50% | inhibition at 4 µM [24]: 50% | inhibition at 5 µM [25]: 50% | inhibition at 6 µM [26]: 50% | inhibition at 1 µM [27]: > 50% | inhibition at 6 µM [28]: 50% | inhibition at 2 µM [29]: 50% | inhibition [30]: Active
